From ChEMBL document CHEMBL1146338, “Synthesis and antioxidant activity evaluation of new 7-aryl or 7-heteroarylamino-2,3-dimethylbenzo[b]thiophenes obtained by Buchwald-Hartwig C-N cross-coupling” (Bioorg Med Chem, 2007)
Converted amounts (≈) assume the structure as drawn.

Tests used:
Erythrocyte [1] = assay: Inhibition of AAPH-induced ram erythrocyte hemolysis at 1 g/L; type: functional; conditions: Ovis aries
How it was run: (§1)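 Erythrocytes from a male ram (churra galega transmontana) washed three times in 10 mM PBS pH 7.4. A 20% suspension combined with 200 mM AAPH in PBS and methanolic compound at different concentrations, shaken gently 3 h at 37 C. Diluted with PBS, centrifuged, supernatant A540 read. % inhibition set against the AAPH control without compound. Triplicate means; EC50 from the plot; L-ascorbic acid as standard.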

[2] = Antioxidant activity assessed as inhibition of lipid peroxidation at 0.0156 g/L after 2 hrs by beta carotene bleaching method; type: functional
How it was run: (§2)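 β-Carotene linoleate emulsion (β-carotene dissolved in chloroform) incubated with compound at 50 C in a water bath. A470 read at time zero, then every 20 min until the control lost colour; a blank without β-carotene was subtracted. Activity = (β-carotene after 2 h / initial β-carotene) × 100. Triplicate means; EC50 taken from the activity % versus concentration plot.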

[3] = system: Radical scavenging activity; assay: Antioxidant activity assessed as DPPH radical scavenging activity at 0.250 g/L; type: functional
How it was run: (§3)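 Compound in methanol (0.3 mL, various concentrations) mixed with methanolic DPPH ([…] stock, 2.7 mL), shaken and held 60 min in the dark. Absorbance read at 517 nm. %RSA = [(ADPPH − AS)/ADPPH] × 100. Means of three independent samples. EC50 (50% scavenging) taken from the plot of %RSA against concentration; BHA and BHT as standards.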

[4] = Antioxidant activity assessed as reduction of ferric cyanide complex by reducing power assay; type: functional
How it was run: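 Oyaizu method: methanolic compound at various concentrations mixed with sodium phosphate buffer (200 mmol/L, pH 6.6) and 1% potassium ferricyanide, held 20 min at 50 C. 10% TCA added, then centrifuged. Supernatant diluted with water, 0.1% FeCl3 added, A700 read. Triplicate means; EC50 = concentration giving absorbance 0.5, from the A700 versus concentration plot. Standards: BHA, BHT, ascorbic acid.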

Erythrocyte [5] = assay: Inhibition of AAPH-induced ram erythrocyte hemolysis at 0.0625 g/L; type: functional; conditions: Ovis aries; how it was run: as §1
Erythrocyte [6] = assay: Inhibition of AAPH-induced ram erythrocyte hemolysis; type: functional, cell-based; conditions: Ovis aries; how it was run: as §1
Erythrocyte [7] = assay: Inhibition of AAPH-induced ram erythrocyte hemolysis at 0.0312 g/L; type: functional; conditions: Ovis aries; how it was run: as §1
[8] = Antioxidant activity assessed as inhibition of lipid peroxidation at 0.0625 g/L after 2 hrs by beta carotene bleaching method; type: functional; how it was run: as §2
[9] = Antioxidant activity assessed as inhibition of lipid peroxidation after 2 hrs by beta carotene bleaching method; type: functional; how it was run: as §2
[10] = Antioxidant activity assessed as inhibition of lipid peroxidation at 0.0312 g/L after 2 hrs by beta carotene bleaching method; type: functional; how it was run: as §2
[11] = system: Radical scavenging activity; assay: Antioxidant activity assessed as DPPH radical scavenging activity at 0.0156 g/L; type: functional; how it was run: as §3
[12] = system: Radical scavenging activity; assay: Antioxidant activity assessed as DPPH radical scavenging activity; type: functional; how it was run: as §3
[13] = Antioxidant activity assessed as inhibition of lipid peroxidation at 0.125 g/L after 2 hrs by beta carotene bleaching method; type: functional; how it was run: as §2
[14] = system: Radical scavenging activity; assay: Antioxidant activity assessed as DPPH radical scavenging activity at 0.0625 g/L; type: functional; how it was run: as §3
[15] = system: Radical scavenging activity; assay: Antioxidant activity assessed as DPPH radical scavenging activity at 0.125 g/L; type: functional; how it was run: as §3
Erythrocyte [16] = assay: Inhibition of AAPH-induced ram erythrocyte hemolysis at 0.0156 g/L; type: functional; conditions: Ovis aries; how it was run: as §1
Erythrocyte [17] = assay: Inhibition of AAPH-induced ram erythrocyte hemolysis at 0.250 g/L; type: functional; conditions: Ovis aries; how it was run: as §1
[18] = Antioxidant activity assessed as inhibition of lipid peroxidation at 0.250 g/L after 2 hrs by beta carotene bleaching method; type: functional; how it was run: as §2
[19] = system: Radical scavenging activity; assay: Antioxidant activity assessed as DPPH radical scavenging activity at 0.0312 g/L; type: functional; how it was run: as §3
Erythrocyte [20] = assay: Inhibition of AAPH-induced ram erythrocyte hemolysis at 0.125 g/L; type: functional; conditions: Ovis aries; how it was run: as §1
[21] = Antioxidant activity assessed as inhibition of lipid peroxidation at 2 g/L after 2 hrs by beta carotene bleaching method; type: functional; how it was run: as §2

EC50 [4] [µg/mL]	EC50 [9] [µg/mL]	EC50 [12] [µg/mL]	Structure (SMILES)	inhibition [2] [%]	Activity [3] [%]	inhibition at 62.5 µg/mL (Erythrocyte [5]) [%]	EC50 (Erythrocyte [6]) [µg/mL]	inhibition at 31.2 µg/mL (Erythrocyte [7]) [%]	inhibition [8] [%]	inhibition [10] [%]	Activity [11] [%]	inhibition [13] [%]	Activity [14] [%]	Activity [15] [%]	inhibition at 15.6 µg/mL (Erythrocyte [16]) [%]	inhibition at 250 µg/mL (Erythrocyte [17]) [%]	inhibition [18] [%]	Activity [19] [%]	inhibition at 125 µg/mL (Erythrocyte [20]) [%]	also measured
–	–	–	O=C1O[C@H]([C@@H](O)CO)C(O)=C1O [ASCORBIC ACID]	–	–	–	–	–	–	–	–	–	–	–	–	–	–	–	–	inhibition at 1000 µg/mL (Erythrocyte [1]): 94.6%
22.7 (≈ 72.4 µM)	8.73 (≈ 27.9 µM)	17.3 (≈ 55.2 µM)	COc1ccc(Nc2cccc3c(C)c(C)sc23)cc1OC	89.3	94.7	61.2	18.9 (≈ 60.3 µM)	58.3	100	91.4	47.3	100	86.9	92.1	47.8	62.9	100	72.4	62.1	–
> 250	16 (≈ 57.5 µM)	> 250	Cc1sc2c(Nc3ccc(C#N)cc3)cccc2c1C	49.6	3.1	62.1	18 (≈ 64.7 µM)	59.4	69	67.3	0	71	0	0.5	48.3	66.4	79.6	0	62.6	–
–	–	–	CC(C)(C)c1cc(O)ccc1O	–	–	–	–	–	–	–	–	–	–	–	–	–	–	–	–	inhibition [21]: 82.2%
> 250	17.3 (≈ 68 µM)	> 250	Cc1sc2c(Nc3cccnc3)cccc2c1C	48.1	15.5	66.9	24.1 (≈ 94.7 µM)	56.8	70.9	65.4	2.5	76.1	5.5	9	41.8	74.1	86.2	2.8	69.3	–
21.6 (≈ 76.2 µM)	8.45 (≈ 29.8 µM)	14 (≈ 49.4 µM)	COc1ccc(Nc2cccc3c(C)c(C)sc23)cc1	92.3	93.3	65.1	21.4 (≈ 75.5 µM)	61.2	99.7	96.8	55.8	100	88.4	91.1	43.4	66.7	100	85.8	65.9	–
98.7 (≈ 348 µM)	13.7 (≈ 48.3 µM)	> 250	COc1cccc(Nc2cccc3c(C)c(C)sc23)c1	56.8	28.4	58	44.2 (≈ 156 µM)	44.3	68.9	62.9	7.9	82.6	13.5	22.2	40.3	66.7	84.8	13.4	63.1	–
> 250	> 250	> 250	Cc1sc2c(Nc3ccccn3)cccc2c1C	40.7	9	53	51.4 (≈ 202 µM)	44.5	45.8	42.9	0.4	45.9	4.9	8.8	38.4	69.5	47.2	2.6	64.6	–
